Data: ChEMBL document CHEMBL1135587, “Discovery and structure-activity relationship of N-(ureidoalkyl)-benzyl-piperidines as potent small molecule CC chemokine receptor-3 (CCR3) antagonists” (J Med Chem, 2002)

How the values were obtained:
[1] = target: T1, C-C chemokine receptor type 3 (Homo sapiens, UniProt P51677); experiment: Inhibitory activity against recombinant human Chemokine receptor type 3 (CCR3) expressed in chinese hamster ovary cells; type: cell-based, CHO
T1 sequence (P51677 whole entry): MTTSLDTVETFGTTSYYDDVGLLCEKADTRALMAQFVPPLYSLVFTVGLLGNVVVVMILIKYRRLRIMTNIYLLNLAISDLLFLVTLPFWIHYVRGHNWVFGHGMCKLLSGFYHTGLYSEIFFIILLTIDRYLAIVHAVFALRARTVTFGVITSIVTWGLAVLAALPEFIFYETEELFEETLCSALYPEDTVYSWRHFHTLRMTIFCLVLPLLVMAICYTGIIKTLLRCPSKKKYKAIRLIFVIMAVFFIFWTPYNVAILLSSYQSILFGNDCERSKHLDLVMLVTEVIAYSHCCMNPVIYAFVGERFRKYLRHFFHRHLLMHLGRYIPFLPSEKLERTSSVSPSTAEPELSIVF
How it was run: (§1)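 CHO cells transfected with human CCR3, 5×10^5 per well, incubated 30 min at room temperature with 150 pM (final) 125I-labeled human eotaxin and compound. Binding buffer: RPMI 1640 with 0.5% BSA, 20 mM HEPES, 5 mM MgCl2. Filtration on protamine-treated filter plates, washed with binding buffer plus 0.5 M NaCl, filter counted. Nonspecific binding defined with 100 nM eotaxin. Percent inhibition taken against compound-free total binding. IC50 values are the mean of usually three determinations.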

[2] = The compound was evaluated for its intracellular calcium mobilization; type: functional, cell-based; conditions: Homo sapiens
How it was run: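 Freshly isolated human eosinophils loaded with 5 μM fluo-3 for 60 min at 37 °C, washed, then plated at 2×10^5/well in phenol red-free binding buffer. Compound or buffer added for 5 min, then eotaxin to 10 nM final, read on FLIPR. Base-to-peak fluorescence shift measured in duplicate; inhibition at graded concentrations expressed as percent of the compound-free eotaxin control to give IC50.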

[3] = target: T2, C-C chemokine receptor type 3 (Homo sapiens) (UniProt P51677); experiment: Evaluated for its inhibitory activity against human Chemokine receptor type 3 expressed in chinese hamster ovary cells at 5 uM; type: cell-based; conditions: CHO; how it was run: as §1
T2 sequence (whole entry): T1 sequence (P51677 whole entry)

[4] = target: T3, C-C chemokine receptor type 1 (Homo sapiens, UniProt P32246); experiment: Inhibitory activity against human Chemokine receptor type 1 expressed in chinese hamster ovary cells; type: cell-based, CHO
T3 sequence (P32246 whole entry): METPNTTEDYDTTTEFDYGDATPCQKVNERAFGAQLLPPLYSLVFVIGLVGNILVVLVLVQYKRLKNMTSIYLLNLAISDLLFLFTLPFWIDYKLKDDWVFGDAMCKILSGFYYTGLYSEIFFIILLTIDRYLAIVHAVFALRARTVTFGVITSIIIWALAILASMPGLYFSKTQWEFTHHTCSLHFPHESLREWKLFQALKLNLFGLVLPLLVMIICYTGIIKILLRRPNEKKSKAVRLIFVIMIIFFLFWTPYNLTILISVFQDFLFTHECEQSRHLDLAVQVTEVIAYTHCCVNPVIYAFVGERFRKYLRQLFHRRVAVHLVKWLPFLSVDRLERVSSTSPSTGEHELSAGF

[5] = target: T2, C-C chemokine receptor type 3 (Homo sapiens); experiment: Evaluated for % inhibitory activity against human Chemokine receptor type 3 expressed in chinese hamster ovary cells; type: cell-based; conditions: CHO; concentration not given here; how it was run: as §1
[6] = The compound was evaluated for its eotaxin-induced chemotaxis; type: functional, Homo sapiens
How it was run: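 Freshly isolated human eosinophils at 1×10^6 cells/mL in RPMI 1640/0.1% BSA; cells and 20 nM human eotaxin each mixed 1:1 with compound-containing medium. Eotaxin/compound in the lower well, cells/compound above, across a 5 μm PVP-free polycarbonate filter, 45 min at 37 °C. Filter wiped, dried and Wright Giemsa-stained; migrated cells counted by microscopy.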

SMILES	IC50 [1] [nM]	IC50 [4] [nM]	other results
CNC(=O)c1ccc(NC(=O)Nc2cccc(C(C)=O)c2)c(CN2CCC(Cc3ccc(F)cc3)CC2)c1	8	–	IC50 [2]: 11.8 nM
CNC(=O)c1cccc(NC(=O)Nc2cccc(OC)c2)c1CN1CCC(Cc2ccc(F)cc2)CC1	2	–	IC50 [2]: 4.2 nM
O=C(Nc1cc(F)ccc1F)Nc1ccccc1CN1CCN(Cc2ccccc2)CC1	–	–	inhibition [3]: 28%
O=C(NCCN1CCCCC1)Nc1ccccc1CN1CCC(Cc2ccccc2)CC1	7600	> 50000	–
O=C(Nc1ccccc1CN1CCC(Cc2ccccc2)CC1)NC1CCN(Cc2ccccc2)CC1	3900	> 50000	–
CC(C)(C)NC(=O)NCC(CCCN1CCC(O)(c2ccc(Cl)cc2)CC1)(c1ccccc1)c1ccccc1	3000	71	–
COc1ccc(NC(=O)Nc2ccc(CN3CCC(Cc4ccccc4)CC3)cc2)cc1	–	–	inhibition [5]: 48%
O=C(Nc1cc(F)ccc1F)Nc1ccccc1C(O)CN1CCC(Cc2ccccc2)CC1 (stereo unspecified)	410	> 10000	–
O=C(NCC(CCCN1CCC(O)(c2ccc(Cl)cc2)CC1)(c1ccccc1)c1ccccc1)Nc1ccccc1	9800	< 780	–
NCC(CCCN1CCC(O)(c2ccc(Cl)cc2)CC1)(c1ccccc1)c1ccccc1	12000	760	–
O=C(NCC(CCCN1CCC(O)(c2ccc(Cl)cc2)CC1)(c1ccccc1)c1ccccc1)Nc1ccc(C(F)(F)F)cc1	5200	890	–
N#Cc1cccc(NC(=O)Nc2ccc(CN3CCC(Cc4ccccc4)CC3)cc2)c1	–	–	inhibition [3]: 47%
CC(=O)c1cccc(NC(=O)Nc2ccccc2CCN2CCC(Cc3ccc(F)cc3)CC2)c1	2.6	–	IC50 [6]: 71 nM
O=C(Nc1ccc2[nH]ncc2c1)Nc1ccccc1CN1CCC(Cc2ccccc2)CC1	450	> 10000	–
O=C(Nc1cc(F)ccc1F)Nc1ccccc1N1CCC(Cc2ccccc2)CC1	–	–	inhibition [3]: 9%
N#Cc1cccc(NC(=O)Nc2ccccc2C(O)CN2CCC(Cc3ccccc3)CC2)c1 (stereo unspecified)	49	> 10000	–
O=C(NCCCO)NCC(CCCN1CCC(O)(c2ccc(Cl)cc2)CC1)(c1ccccc1)c1ccccc1	2350	31	–
O=C(NCCN1CCCCC1)NCC(CCCN1CCC(O)(c2ccc(Cl)cc2)CC1)(c1ccccc1)c1ccccc1	2200	360	–
O=C(NCC(CCCN1CCC(O)(c2ccc(Cl)cc2)CC1)(c1ccccc1)c1ccccc1)NC1CCN(Cc2ccccc2)CC1	1620	310	–
c1ccc(CCCCN2CCC(Cc3ccccc3)CC2)cc1	3800	> 50000	–
